Test results taken from ChEMBL document CHEMBL1148785, “Second generation tetrahydroquinoline-based protein farnesyltransferase inhibitors as antimalarials” (J Med Chem, 2007).
Several values for one entry are separate records, joined by “and”; a condition that tells them apart may be missing. Identical values can stand only once.

Experiments:
Plasmodium falciparum [1] = assay: Antimalarial activity against Plasmodium falciparum 3D7; assay type: functional; conditions: Plasmodium falciparum, 3D7; read-out: ED50 (the source's name)
Outline: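 Asynchronous culture in type A+ erythrocytes at 0.5% parasitemia and 0.5% hematocrit, grown in RPMI-1640 with 20% heat-inactivated human A+ plasma. Compound was serially diluted from a top final 5 µM, with DMSO vehicle as 100% growth. Plates ran 48 h at 37 °C under 5% CO2/5% O2/90% N2, then [3H]-hypoxanthine (0.3 µCi) for 24 h. Filter-harvested counts were corrected for the uninfected-RBC background. ED50 by linear regression; duplicates averaged.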

Plasmodium falciparum [2] = assay: Inhibition of Plasmodium falciparum protein farnesyltransferase at 0.5 nM by scintillation proximity assay
Plasmodium falciparum [3] = assay: Inhibition of Plasmodium falciparum protein farnesyltransferase at 5 nM by scintillation proximity assay
Plasmodium falciparum [4] = assay: Inhibition of Plasmodium falciparum protein farnesyltransferase at 50 nM by scintillation proximity assay

EC50 (Plasmodium falciparum [1]) [nM] | inhibition (Plasmodium falciparum [2]) [%] | inhibition (Plasmodium falciparum [3]) [%] | inhibition (Plasmodium falciparum [4]) | Compound
2700 | 0 | 16 | – | CN(C)CC(=O)N(Cc1ccccc1F)C1Cc2cc(C#N)ccc2N(Cc2cncn2C)C1 (stereo not given)
830 | 13 | 55 | 97% | Cc1ccsc1S(=O)(=O)N(Cc1ccc(S(C)(=O)=O)cc1)C1Cc2cc(C#N)ccc2N(Cc2cncn2C)C1 (stereo not given)
290 | 11 | 19 | 56% | COCC(=O)N(Cc1ccccc1F)C1Cc2cc(C#N)ccc2N(Cc2cncn2C)C1 (stereo not given)
– | 65 | 99 | 100% | Cn1cnc(S(=O)(=O)N(Cc2ccccc2F)C2Cc3cc(C#N)ccc3N(Cc3cncn3C)C2)c1 (stereo in doubt; 110)
– | 12 | 76 | 96% | Cn1cnc(S(=O)(=O)N(Cc2ccccc2F)C2Cc3cc(C#N)ccc3N(Cc3cncn3C)C2)c1 (stereo in doubt; 212)
> 5000 | 0 | 2 | 35% | CCC(C)NC(=O)c1ccc2c(c1)CC(N(CC(=O)NC(C)(C)C)S(=O)(=O)c1cn(C)cn1)CN2Cc1cncn1C (stereo not given)
640 | 10 | 76 | 97% | CCS(=O)(=O)c1ccc(CN(C2Cc3cc(C#N)ccc3N(Cc3cncn3C)C2)S(=O)(=O)c2ncn(C)c2C)cc1 (stereo not given)
75 | 39 | 88 | – | Cn1cncc1CN1CC(N(Cc2ccccc2F)C(=O)c2c[nH]cn2)Cc2cc(C#N)ccc21 (stereo not given)
2900 | 6 | 9 | 26% | COC(=O)N(Cc1ccccc1F)C1Cc2cc(C#N)ccc2N(Cc2cncn2C)C1 (stereo not given)
390 | 30 | 90 | 99% | Cn1cnc(S(=O)(=O)N(Cc2ccc(S(=O)(=O)c3ccccc3)cc2)C2Cc3cc(C#N)ccc3N(Cc3cncn3C)C2)c1 (stereo not given)
1880 | 46 | 77 | 96% | Cn1cncc1CN1CC(N(CCN2C(=O)c3ccccc3C2=O)S(=O)(=O)c2ccccn2)Cc2cc(C#N)ccc21 (stereo not given)
1200 | 12 | 20 | 69% | CNC(=O)c1ccc2c(c1)CC(N(CC(=O)NC(C)(C)C)S(=O)(=O)c1cn(C)cn1)CN2Cc1cncn1C (stereo not given)
230 | 25 | 84 | 99% | COC(=O)NCCCCN(C1Cc2cc(C#N)ccc2N(Cc2cncn2C)C1)S(=O)(=O)c1ccccn1 (stereo not given)
860 | 0 | 10 | 33% | Cn1cnc(CN2CC(N(CC3CCN(C(=O)OC(C)(C)C)CC3)S(=O)(=O)c3cn(C)cn3)Cc3cc(-c4ccccc4)ccc32)c1 (stereo not given)
120 | – | – | 94% | C=C(Br)CN(C1Cc2cc(C#N)ccc2N(Cc2cnc[nH]2)C1)S(=O)(=O)c1cn(C)cn1 (stereo not given)
850 | 13 | 87 | 98% | Cc1c(S(=O)(=O)N(Cc2cc(Br)ccc2F)C2Cc3cc(C#N)ccc3N(Cc3cncn3C)C2)ncn1C (stereo not given)
– | 1 | 10 | 62% | COC(=O)c1ccc(CN(C2Cc3cc(C#N)ccc3N(Cc3cncn3C)C2)S(=O)(=O)c2cn(C)cn2)cc1 (stereo not given)
340 | 13 | 66 | – | Cn1cncc1CN1CC(N(Cc2ccccc2F)C(=O)c2cnns2)Cc2cc(C#N)ccc21 (stereo not given)
– | 0 | 6 | 18% | Cn1cncc1CN1CC(N(CC2CCNCC2)S(=O)(=O)c2ccccn2)Cc2cc(C#N)ccc21 (stereo not given)
120 | – | – | 93% | Cn1cnc(S(=O)(=O)N(Cc2ccccc2)C2Cc3cc(C#N)ccc3N(Cc3cnc[nH]3)C2)c1 (stereo not given)

Compound | EC50 (Plasmodium falciparum [1]) [nM] | inhibition (Plasmodium falciparum [2]) [%] | inhibition (Plasmodium falciparum [3]) [%] | inhibition (Plasmodium falciparum [4])
COC(=O)N1CCC(CN(C2Cc3cc(C#N)ccc3N(Cc3cncn3C)C2)S(=O)(=O)c2ccccn2)CC1 (stereo not given) | – | – | – | 98% and 100% (2×)
